Results pooled from the literature.
Each line is one published result; the experiments were not run side by side.
Target: Serine/threonine-protein kinase 32B (STK32B, Homo sapiens, UniProt Q9NY57)

| SMILES | observed | method | concentration | remaining binding [%] |
| --- | --- | --- | --- | --- |
| N[C@@H]1CCN(c2nccc(-c3cnn4ncccc34)n2)C1 | binding | – | 1 µM | 96 |
| Cc1cnc(Nc2ccc(C(=O)N3CCC(N4CCCC4)CC3)cc2)nc1-c1cc2ccccc2s1 | binding | competition with immobilised ligand | 1 µM | 100 |
| c1cncc(-c2cccc(Nc3nccc(NC4CCCCC4)n3)c2)c1 | binding | competition with immobilised ligand | 10 µM | 100 |
| COc1ncc2cc3ccccc3nc2c1C#N | cell-free assay | competition with immobilised ligand | 5 µM | 84 |
| O=C(c1ccc(Nc2ncc(Cl)c(-c3cc4ccccc4s3)n2)cc1)N1CCC(N2CCCC2)CC1 | binding | competition with immobilised ligand | 1 µM | 100 |
| FC(F)(F)c1ccc2c(c1)nc(-c1cccnc1)n2C1CC1 | cell-free assay | competition with immobilised ligand | 1 µM | 100 |
| O=C(NCC1CCOCC1)c1n[nH]cc1NC(=O)c1c(F)cccc1F | binding | competition with immobilised ligand | 1 µM | 77 |
| CCC(=O)N[C@H]1CC[C@@H](C(=O)N(C)c2ccc(-c3nc4ccccc4o3)cc2)C1 | cell-free assay | competition with immobilised ligand | 1 µM | 98 |
| CN(C)c1ncc(F)c(-c2cnn3ncccc23)n1 | binding | – | 1 µM | 100 |
| FC(F)(F)Oc1cccc(-c2cnc3ccc(-c4ccncc4)nn23)c1 | binding | competition with immobilised ligand | 5 µM | 97 |
| O=C1NC(c2ccccn2)Sc2ccccc21 (centres unmarked) | cell-free assay | competition with immobilised ligand | 1 µM | 100 |
| O=C(c1ccc(Nc2nccc(-c3cc4ccccc4s3)n2)cc1)N1CCC(N2CCCC2)CC1 | binding | competition with immobilised ligand | 1 µM | 100 |
| CN(CCCC(F)(F)F)c1nccc(-c2cnn3ncccc23)n1 | binding | – | 1 µM | 87 |
| COc1cnc(Nc2cccc(S(N)(=O)=O)c2)nc1N1CCN(c2ccccc2)C(=O)C1 | binding | competition with immobilised ligand | 1 µM | 90 |
| c1cnn2ncc(-c3ccnc(N4CCC45COC5)n3)c2c1 | binding | – | 1 µM | 93 |
| CC1=C(C#N)[C@@H](c2ccc3[nH]nc(C)c3c2)C(C#N)=C(c2ccc(Cl)cc2)N1 | cell-free assay | competition with immobilised ligand | 1 µM | 100 |
| C[C@H]1CCN(c2nccc(-c3cnn4ncccc34)n2)C1 | binding | – | 1 µM | 100 |
| C[C@@H](c1cccc(C#N)c1)n1cc(Cl)cc(C(N)=O)c1=N | cell-free assay | competition with immobilised ligand | 1 µM | 100 |
| CC1CCCN1c1nccc(-c2cnn3ncccc23)n1 (centres unmarked) | binding | – | 1 µM | 100 |
| O=C(NCCCC1CCCCC1)c1ccc(CNC(=O)c2cnn(-c3ccccc3)c2C(F)(F)F)cc1 | cell-free assay | competition with immobilised ligand | 0.1 µM | 100 |
